Measured values taken from ChEMBL document CHEMBL1165875, “Synthesis and evaluation of 9-benzylideneamino derivatives of homocamptothecin as potent inhibitors of DNA topoisomerase I” (Eur J Med Chem, 2010).
The source made the active and inactive calls. No cut-off for these calls is given here.

Assays:
[1] = tested on: A549; test: Cytotoxicity against human A549 cells after 3 days by MTT assay; type: functional, cell-based; details: A549, 72 h
How it was run: (§1)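 MTT read-out: formazan dissolved in DMSO, absorbance at 570 nm, compound-free wells as blanks. Survival expressed as percentage of untreated control wells.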

[2] = target: T1, Topoisomerase I (Bos taurus) (UniProt Q2HPH0); test: Inhibition of calf thymus DNA topoisomerase 1-mediated pBR322 DNA cleavage
T1 sequence (whole entry): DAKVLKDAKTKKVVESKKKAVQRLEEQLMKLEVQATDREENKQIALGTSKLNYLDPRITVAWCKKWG
How it was run: (§2)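 Calf thymus Topo I with supercoiled pBR322 DNA in Topo I buffer with 0.1% BSA, 20 uL reactions. Reactions stopped with loading buffer (EDTA, glycerol, xylene cyanol FF, bromophenol blue). Products resolved on 0.8% agarose in TAE, 40 min at 120 V. Gel stained with ethidium bromide at room temperature and imaged under UV.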

[3] = tested on: LoVo; test: Cytotoxicity against human LoVo cells after 3 days by MTT assay; type: functional, cell-based; details: 72 h; how it was run: as §1
[4] = tested on: MDA-MB-435; test: Cytotoxicity against human MDA-MB-435 cells after 3 days by MTT assay; type: functional, cell-based; details: MDA-MB-435, 72 h; how it was run: as §1
[5] = target: T1, Topoisomerase I (Bos taurus); test: Inhibition of calf thymus DNA topoisomerase 1-mediated pBR322 DNA cleavage at 1 uM; how it was run: as §2

Activity [2] | Activity [5] | SMILES | IC50 [1] [µM] | IC50 [3] [µM] | IC50 [4] [nM]
Active | – | CC[C@]1(O)CC(=O)OCc2c1cc1n(c2=O)Cc2c-1nc1cccc(/N=C/c3ccccc3OC)c1c2C | 2.28 | 1.93 | 2.2
– | – | CC[C@]1(O)CC(=O)OCc2c1cc1n(c2=O)Cc2c-1nc1cccc(/N=C/c3cccc([N+](=O)[O-])c3)c1c2C | 5.44 | 1.07 | 14
– | – | CC[C@]1(O)CC(=O)OCc2c1cc1n(c2=O)Cc2c-1nc1cccc(/N=C/c3cc(C)cc(C)c3)c1c2C | 5.58 | 5.96 | 1180
– | – | CC[C@]1(O)CC(=O)OCc2c1cc1n(c2=O)Cc2c-1nc1cccc(/N=C/c3ccc(N(C)C)cc3)c1c2C | 3.01 | 3.39 | 9.8
– | – | CC[C@]1(O)CC(=O)OCc2c1cc1n(c2=O)Cc2c-1nc1cccc(/N=C/c3ccc(Cl)cc3Cl)c1c2C | 3.6 | 4.19 | 360
– | – | CC[C@]1(O)CC(=O)OCc2c1cc1n(c2=O)Cc2c-1nc1cccc(/N=C/c3ccc(C)cc3C)c1c2C | 2.39 | 8.62 | 720
– | – | CC[C@@]1(O)C(=O)OCc2c1cc1n(c2=O)Cc2cc3c(CN(C)C)c(O)ccc3nc2-1 [TOPOTECAN] | 1.09 | 1.21 | 79
– | – | CC[C@]1(O)CC(=O)OCc2c1cc1n(c2=O)Cc2c-1nc1cccc(/N=C/c3ccc(C(C)(C)C)cc3)c1c2C | 4.56 | 4.26 | 270
Active | inactive | CC[C@]1(O)CC(=O)OCc2c1cc1n(c2=O)Cc2c-1nc1cccc(N)c1c2C | 3.55 | 10.3 | 110
– | – | CC[C@]1(O)CC(=O)OCc2c1cc1n(c2=O)Cc2c-1nc1cccc(/N=C/c3cccc(C)c3)c1c2C | 2.92 | 2.6 | 16
– | – | CC[C@]1(O)CC(=O)OCc2c1cc1n(c2=O)Cc2c-1nc1cccc(NC(C)=O)c1c2C | 151 | 190 | 4320
– | – | CC[C@]1(O)CC(=O)OCc2c1cc1n(c2=O)Cc2c-1nc1cccc(/N=C/c3ccc(Br)cc3)c1c2C | 1.87 | 5.8 | 18
Active | – | CC[C@]1(O)CC(=O)OCc2c1cc1n(c2=O)Cc2c-1nc1cccc(/N=C/c3ccccc3C)c1c2C | 3.29 | 1.38 | 3.9
– | – | CC[C@]1(O)CC(=O)OCc2c1cc1n(c2=O)Cc2c-1nc1cccc(/N=C/c3ccc(Cl)cc3)c1c2C | 2.55 | 1.61 | 11
Active | – | CC[C@]1(O)CC(=O)OCc2c1cc1n(c2=O)Cc2c-1nc1cccc(/N=C/c3ccc(C)cc3)c1c2C | 2.84 | 0.91 | 9.1
